Counter-ions that a name gives are not always drawn. Where only a bound is given, the exact number is not on record here.

Test [1] is described as follows: Cytotoxicity against human HCT15 cells assessed as reduction in cell growth after 72 hrs by CCK8 assay. Format: functional, cell-based. To be noted: HCT-15, 72 h. In outline:
(§1)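 Cells (2~4 x 10^4 per well) seeded overnight in media with 10% FBS, 37 °C, 5% CO₂, then exposed to graded compound concentrations for 72 h. CCK-8 solution added for a further 4 h; absorbance read at 450 nm. IC₅₀ from four-parameter logistic fit; adriamycin, etoposide and camptothecin as positive controls.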
For orientation: Tetrazolium assays rely on reduction of a dye to a coloured formazan, in cell work by metabolically active cells.

Test [2] can be described thus: Cytotoxicity against human HeLa cells assessed as reduction in cell growth after 72 hrs by CCK8 assay. Format: functional, cell-based. In outline: as §1
A short description of test [3]: Cytotoxicity against human T47D cells assessed as reduction in cell growth after 72 hrs by CCK8 assay. Format: functional, cell-based. In outline: as §1
In test [4] the target is T1, DNA topoisomerase 2-alpha (Homo sapiens, UniProt P11388). The test can be described thus: Inhibition of human topoisomerase-2 alpha at 100 uM using supercoiled pBR322 DNA as substrate after 30 mins by agarose gel electrophoresis method relative to control.
T1 sequence (P11388 whole entry): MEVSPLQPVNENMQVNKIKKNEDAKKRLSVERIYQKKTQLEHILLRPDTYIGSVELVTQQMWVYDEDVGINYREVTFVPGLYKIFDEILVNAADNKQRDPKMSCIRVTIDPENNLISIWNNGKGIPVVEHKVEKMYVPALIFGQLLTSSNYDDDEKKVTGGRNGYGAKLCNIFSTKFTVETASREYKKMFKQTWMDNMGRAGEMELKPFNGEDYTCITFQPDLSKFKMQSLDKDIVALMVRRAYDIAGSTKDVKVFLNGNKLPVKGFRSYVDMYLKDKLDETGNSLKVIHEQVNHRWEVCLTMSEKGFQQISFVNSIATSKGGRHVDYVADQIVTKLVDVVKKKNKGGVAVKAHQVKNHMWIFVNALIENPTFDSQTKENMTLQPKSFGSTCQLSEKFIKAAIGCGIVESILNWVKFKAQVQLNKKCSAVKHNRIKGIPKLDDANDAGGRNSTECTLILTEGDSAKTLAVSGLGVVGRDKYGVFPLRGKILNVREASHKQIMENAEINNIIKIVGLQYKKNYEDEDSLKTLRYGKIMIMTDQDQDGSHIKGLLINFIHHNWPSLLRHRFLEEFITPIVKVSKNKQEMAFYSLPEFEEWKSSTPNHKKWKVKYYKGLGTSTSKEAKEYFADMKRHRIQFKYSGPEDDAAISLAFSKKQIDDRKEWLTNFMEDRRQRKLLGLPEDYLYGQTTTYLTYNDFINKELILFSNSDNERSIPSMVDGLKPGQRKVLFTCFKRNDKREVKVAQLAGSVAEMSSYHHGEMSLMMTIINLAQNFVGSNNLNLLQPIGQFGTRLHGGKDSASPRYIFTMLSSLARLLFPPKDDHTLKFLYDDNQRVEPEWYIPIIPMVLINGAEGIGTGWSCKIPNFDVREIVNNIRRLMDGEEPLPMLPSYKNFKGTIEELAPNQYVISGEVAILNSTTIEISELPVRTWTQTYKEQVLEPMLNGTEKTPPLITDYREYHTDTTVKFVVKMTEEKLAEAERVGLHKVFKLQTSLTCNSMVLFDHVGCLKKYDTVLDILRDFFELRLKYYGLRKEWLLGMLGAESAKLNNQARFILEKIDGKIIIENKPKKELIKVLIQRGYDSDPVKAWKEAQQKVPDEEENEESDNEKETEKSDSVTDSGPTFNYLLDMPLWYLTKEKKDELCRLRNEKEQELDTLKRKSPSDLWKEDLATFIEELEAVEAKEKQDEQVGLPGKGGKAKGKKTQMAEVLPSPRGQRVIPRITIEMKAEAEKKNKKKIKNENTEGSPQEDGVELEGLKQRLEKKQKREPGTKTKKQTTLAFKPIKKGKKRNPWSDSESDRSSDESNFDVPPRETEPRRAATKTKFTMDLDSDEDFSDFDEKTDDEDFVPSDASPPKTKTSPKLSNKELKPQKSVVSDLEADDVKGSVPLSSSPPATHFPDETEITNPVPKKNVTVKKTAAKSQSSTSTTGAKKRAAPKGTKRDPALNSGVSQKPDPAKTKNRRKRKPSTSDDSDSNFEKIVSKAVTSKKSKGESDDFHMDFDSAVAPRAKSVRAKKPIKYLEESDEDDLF
Test [5] is described as follows: Cytotoxicity against human NCI-N87 cells assessed as reduction in cell growth after 72 hrs by CCK8 assay. Format: functional, cell-based. To be noted: NCI-N87, 72 h. In outline:
as §1

In test [6] the target is T1, DNA topoisomerase 2-alpha. The test can be described thus: Inhibition of human topoisomerase-2 alpha at 20 uM using supercoiled pBR322 DNA as substrate after 30 mins by agarose gel electrophoresis relative to control.

Take `COc1ccc(COc2cc(OCC3CO3)cc3oc4c(OC)cccc4c(=O)c23)cc1` (stereo unspecified): the IC50 (commonly the concentration that gives 50% inhibition) in test [1] came to 420 nM; in test [2], 1740 nM; in test [3], 7680 nM; in test [5], 1410 nM. In addition, in test [4], the inhibition – broadly, the change of the read-out against control, counted positive when it falls – amounted to 0%.
Turning to `COc1cccc2c(=O)c3c(OCCc4ccc(Cl)cc4)cc(OCC4CO4)cc3oc12` (stereo unspecified), the IC50 in test [1] is 45200 nM; in test [2], above 50000 nM; in test [3] it was above 50000 nM; in test [5], 1490 nM. The same compound registered an inhibition in test [4] of 0%.
With `CCCCNCC(O)COc1cc(OCc2cccc(Cl)c2)c2c(=O)c3ccccc3oc2c1` (stereo unspecified), the IC50 was 2240 nM in test [1], 2830 nM in test [2], 1170 nM in test [3] and 170 nM in test [5]. The inhibition was 56.3% in test [4] and 22.4% in test [6].
In the case of `CCCCNCC(O)COc1cc(OCc2ccc(OC)cc2)c2c(=O)c3cccc(OC)c3oc2c1` (stereo unspecified), the IC50 amounted to 2290 nM in test [1], 1820 nM in test [2], 1520 nM in test [3] and 250 nM in test [5]. Further, the inhibition in test [4] is 44.8%; in test [6], 13.9%.
With `CCCCCOc1cc(OCC(O)CNCCCC)cc2oc3c(OC)cccc3c(=O)c12` (stereo unspecified), the IC50 in test [1] amounted to 1810 nM; in test [2], 3840 nM; in test [3], 780 nM; in test [5], 480 nM. The results for the inhibition in test [4] and in test [6] were 36.3% and 9.5%, respectively.
On to `CCCCNCC(O)COc1cc(OCc2cccc(OC)c2)c2c(=O)c3ccccc3oc2c1` (stereo unspecified), for which the IC50 in test [1] turned out to be 1910 nM; in test [2], 5860 nM; in test [3], 2570 nM; in test [5] it was 70 nM. For the same compound, the inhibition in test [4] came out at 58.7%; in test [6], 19.5%.
For `CCCCNCC(O)COc1cc(OC(C)C)c2c(=O)c3ccccc3oc2c1` (stereo unspecified), the IC50 in test [1] worked out at 43400 nM; in test [2] it was 36600 nM; in test [3] it was 4710 nM; in test [5], 2050 nM. For the same compound, the inhibition in test [4] was determined as 1.5%.
In the same order, the values of `CCCCCOc1cc(OCC2CO2)cc2oc3c(OC)cccc3c(=O)c12` (stereo unspecified) are 370 nM, 4060 nM, 4570 nM, 1690 nM and 5%.
Regarding `O=c1c2ccccc2oc2cc(OCC3CO3)cc(OCCc3cccc(Cl)c3)c12` (stereo unspecified), the IC50 in test [1] stood at 4130 nM; in test [2], 1460 nM; in test [3] it was 1360 nM; in test [5], 3180 nM. In test [4], the inhibition turned out to be 0%.
As to `O=c1c2ccccc2oc2cc(OCC3CO3)cc(OCc3cccc(Cl)c3)c12` (stereo unspecified), the IC50 in test [1] was 1960 nM; in test [2] it was 3570 nM; in test [3], 3300 nM; in test [5], 1890 nM. The compound also displayed an inhibition in test [4] of 0%.
On the same counts, the results for `COc1cccc2c(=O)c3c(OCc4ccccc4)cc(OCC4CO4)cc3oc12` (stereo unspecified) are 340 nM, 1660 nM, 2020 nM, 1750 nM and 3.3%.
In the same order, the values of `COc1ccc(COc2cc(OCC3CO3)cc3oc4ccccc4c(=O)c23)cc1` (stereo unspecified) are 1720 nM, 1580 nM, 2960 nM, 3730 nM and 0%.
On the same counts, the results for `COc1cccc(COc2cc(OCC3CO3)cc3oc4ccccc4c(=O)c23)c1` (stereo unspecified) are 1490 nM, 1570 nM, 3730 nM, 3260 nM and 0%.
Turning to `COc1cccc(COc2cc(OCC3CO3)cc3oc4c(OC)cccc4c(=O)c23)c1` (stereo unspecified), the IC50 in test [1] was found to be 350 nM; in test [2], 2430 nM; in test [3] it was 4050 nM; in test [5] it was 1320 nM. The inhibition in test [4] came out at 0%.
On the same counts, the results for `CCCCOc1cc(OCC2CO2)cc2oc3ccccc3c(=O)c12` (stereo unspecified) are 2450 nM, 1810 nM, 3750 nM, 4550 nM and 0%.
Regarding `CCOc1cc(OCC2CO2)cc2oc3ccccc3c(=O)c12` (stereo unspecified), the IC50 in test [1] worked out at 3960 nM; in test [2], 800 nM; in test [3], 3600 nM; in test [5], 3910 nM. The inhibition in test [4] stood at 0%.
In the same order, the values of `COc1cccc2c(=O)c3c(OCc4cccc(C(F)(F)F)c4)cc(OCC4CO4)cc3oc12` (stereo unspecified) are 360 nM, 4270 nM, 2870 nM, 2240 nM and 0%.
Take `CCCCOc1cc(OCC2CO2)cc2oc3c(OC)cccc3c(=O)c12` (stereo unspecified): the IC50 is 220 nM in test [1], 1080 nM in test [2], 1630 nM in test [3] and 310 nM in test [5]. In test [4], this compound had an inhibition of 14.1%.
Take `COc1cccc2c1C(=O)c1c(O)c3c(c(O)c1C2=O)C[C@@](O)(C(=O)CO)C[C@@H]3O[C@H]1C[C@H](N)[C@H](O)[C@H](C)O1` [DOXORUBICIN HYDROCHLORIDE]: the figures for the IC50 in test [2], in test [3] and in test [5] were 1700 nM, 1420 nM and 710 nM, respectively.
As for `O=c1c2ccccc2oc2cc(OCC3CO3)cc(OCc3cccc(C(F)(F)F)c3)c12` (stereo unspecified), the IC50 in test [1] was 5080 nM; in test [2] it was 4280 nM; in test [3], 2300 nM; in test [5], 1360 nM. The inhibition in test [4] stood at 0%.
In the same order, the values of `CCCCNCC(O)COc1cc(OCCCC)c2c(=O)c3cccc(OC)c3oc2c1` (stereo unspecified) are 6020 nM, 7650 nM, 1130 nM, 1640 nM and 24.2%.
On to `CCCCNCC(O)COc1cc(OCC)c2c(=O)c3cccc(OC)c3oc2c1` (stereo unspecified), for which the IC50 in test [1] worked out at 10600 nM; in test [2] it was 23500 nM; in test [3], 4280 nM; in test [5], 2240 nM. In addition, the inhibition in test [4] stood at 10.7%.
On the same counts, the results for `CCCCNCC(O)COc1cc(OC(C)C)c2c(=O)c3cccc(OC)c3oc2c1` (stereo unspecified) are 9600 nM, 14400 nM, 2670 nM, 80 nM and 7.5%.
In the case of `O=c1c2ccccc2oc2cc(OCC3CO3)cc(OCc3ccccc3)c12` (stereo unspecified), the IC50 is 1500 nM in test [1], 1920 nM in test [2], 3060 nM in test [3] and 5070 nM in test [5]. The compound also showed an inhibition in test [4] of 0%.
Take `O=c1c2ccccc2oc2cc(OCC3CO3)cc(OCCc3ccc(Cl)cc3)c12` (stereo unspecified): the IC50 in test [1] was 5270 nM; in test [2] it was 4910 nM; in test [3], 970 nM; in test [5] it was 2020 nM. Further, the inhibition in test [4] was determined as 0%.
For the compound `CC[C@@]1(O)C(=O)OCc2c1cc1n(c2=O)Cc2cc3ccccc3nc2-1` [CAMPTOTHECIN], the IC50 in test [1] amounted to 1.4 nM; in test [2], 130 nM; in test [3], 80 nM; in test [5], 600 nM.
Regarding `COc1cccc2c(=O)c3c(OCCc4cccc(Cl)c4)cc(OCC4CO4)cc3oc12` (stereo unspecified), the half-maximal inhibitory concentration (IC50) in test [1] stood at 1080 nM; in test [2], 470 nM; in test [3], 2740 nM; in test [5], 1110 nM. This compound also returned an inhibition in test [4] of 0%.
In the case of `CCCCNCC(O)COc1cc(OCCCC)c2c(=O)c3ccccc3oc2c1` (stereo unspecified), the IC50 in test [1] stood at 8610 nM; in test [2], 2070 nM; in test [3], 1540 nM; in test [5] it was 1630 nM. For the same compound, the inhibition in test [4] amounted to 27.1%.
On the same counts, the results for `CCCCCOc1cc(OCC2CO2)cc2oc3ccccc3c(=O)c12` (stereo unspecified) are 3280 nM, 1790 nM, above 50000 nM, 11000 nM and 0%.
In the same order, the values of `CCCCCOc1cc(OCC(O)CNCCCC)cc2oc3ccccc3c(=O)c12` (stereo unspecified) are 4580 nM, 2560 nM, 1270 nM, 60 nM and 29.4%.
On the same counts, the results for `CCCCNCC(O)COc1cc(OCC)c2c(=O)c3ccccc3oc2c1` (stereo unspecified) are 28200 nM, above 50000 nM, 7020 nM, 1770 nM and 4.8%.
Turning to `COc1cccc2c(=O)c3c(OCc4cccc(Cl)c4)cc(OCC4CO4)cc3oc12` (stereo unspecified), the IC50 in test [1] is 170 nM; in test [2], 1700 nM; in test [3], 1550 nM; in test [5], 950 nM. This compound also registered an inhibition in test [4] of 1.7%.
Turning to `COc1cccc2c(=O)c3c(OC(C)C)cc(OCC4CO4)cc3oc12` (stereo unspecified), the IC50 in test [1] stood at 310 nM; in test [2], 1870 nM; in test [3], 1750 nM; in test [5], 3120 nM. Besides, the inhibition in test [4] amounted to 1.5%.
Regarding `CC(C)Oc1cc(OCC2CO2)cc2oc3ccccc3c(=O)c12` (stereo unspecified), the IC50 in test [1] turned out to be 1630 nM; in test [2] it was 1620 nM; in test [3], 1940 nM; in test [5] it was 290 nM. Moreover, in test [4], the inhibition is 0.1%.
In the same order, the values of `CCOc1cc(OCC2CO2)cc2oc3c(OC)cccc3c(=O)c12` (stereo unspecified) are 820 nM, 1170 nM, 830 nM, 1190 nM and 2.5%.

The values above are taken from ChEMBL document CHEMBL3870311, “Synthesis and biological evaluation of C1-O-substituted-3-(3-butylamino-2-hydroxy-propoxy)-xanthen-9-one as topoisomerase IIα catalytic inhibitors” (Eur J Med Chem, 2016).
